Reference: ChEMBL document CHEMBL1149742, “Displacement activity of bisbenzylisoquinoline alkaloids at striatal 3H-SCH 23390 and 3H-raclopride binding sites” (J Nat Prod, 1992)

How the values were obtained:
D(2) dopamine receptor = D(2) dopamine receptor (Rattus norvegicus, UniProt P61169); assay: Displacement of [3H]raclopride from dopamine D2 receptor in Wistar rat striatal membrane by liquid scintillation counting; assay type: cell membranes, Striatum
Method in brief: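 Male Wistar rat (200–250 g) striatal membranes, centrifuged four times at 20,000 g, resuspended in Tris-ions buffer (120 mM NaCl, 5 mM KCl, 1 mM CaCl2, 1 mM MgCl2, 0.1% ascorbic acid, pH 7.4). 200 µg protein incubated 1 h at 25° with 0.5 nM [3H]raclopride (final), compounds at 6 or 11 concentrations 10^-9–10^-4 M. Nonspecific binding with 50 µM apomorphine. GF/B filtration. IC50 by Litchfield–Wilcoxon, 4–8 determinations per concentration.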

D(1A) dopamine receptor = D(1A) dopamine receptor (Rattus norvegicus, UniProt P18901); assay: Displacement of [3H]SCH23390 from dopamine D1 receptor in Wistar rat striatal membrane by liquid scintillation counting; assay type: cell membranes, Striatum
Method in brief: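 Striata from male Wistar rats (200–250 g) homogenized in 50 mM Tris-HCl pH 7.4, centrifuged twice at 20,000 g, resuspended in Tris-Mg buffer (5 mM MgSO4, 0.5 mM EDTA, 0.02% ascorbic acid). 100 µg protein incubated 1 h at 25° with 0.25 nM [3H]SCH 23390 (final), compounds at 6 or 11 concentrations 10^-9–10^-4 M. Nonspecific binding with 30 µM SK&F 38393. GF/B filtration. IC50 with 95% confidence limits by Litchfield–Wilcoxon, 4–8 determinations per concentration.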

Rattus norvegicus = species on record: Rattus norvegicus; assay: Selectivity ratio of IC50 for dopamine D1 receptor in Wistar rat striatal membrane to IC50 for dopamine D2 receptor in Wistar rat striatal membrane; assay type: cell membranes

D(1A) dopamine receptor, sequence (P18901 whole entry): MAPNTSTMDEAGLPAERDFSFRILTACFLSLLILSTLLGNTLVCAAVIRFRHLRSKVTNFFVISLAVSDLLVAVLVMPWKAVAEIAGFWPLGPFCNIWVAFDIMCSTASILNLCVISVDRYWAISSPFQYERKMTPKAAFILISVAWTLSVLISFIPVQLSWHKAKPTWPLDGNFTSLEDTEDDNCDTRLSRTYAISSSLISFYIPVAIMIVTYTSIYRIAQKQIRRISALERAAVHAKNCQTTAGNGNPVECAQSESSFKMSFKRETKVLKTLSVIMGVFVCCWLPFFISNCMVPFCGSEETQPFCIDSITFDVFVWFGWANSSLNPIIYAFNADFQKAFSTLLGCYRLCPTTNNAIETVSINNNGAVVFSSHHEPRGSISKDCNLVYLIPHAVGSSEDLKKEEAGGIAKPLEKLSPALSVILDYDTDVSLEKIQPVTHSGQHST
D(2) dopamine receptor, sequence (P61169 whole entry): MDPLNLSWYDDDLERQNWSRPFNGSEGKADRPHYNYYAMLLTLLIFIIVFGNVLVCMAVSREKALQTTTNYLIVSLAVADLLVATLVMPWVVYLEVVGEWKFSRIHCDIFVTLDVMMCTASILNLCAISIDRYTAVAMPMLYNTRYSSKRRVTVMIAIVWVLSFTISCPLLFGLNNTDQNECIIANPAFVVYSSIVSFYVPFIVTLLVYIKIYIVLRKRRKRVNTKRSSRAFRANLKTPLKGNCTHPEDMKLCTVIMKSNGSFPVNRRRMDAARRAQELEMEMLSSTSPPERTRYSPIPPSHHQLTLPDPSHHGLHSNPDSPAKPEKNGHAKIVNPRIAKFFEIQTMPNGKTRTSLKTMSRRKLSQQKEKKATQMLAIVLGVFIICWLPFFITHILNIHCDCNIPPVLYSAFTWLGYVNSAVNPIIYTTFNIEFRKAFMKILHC

**Q.** Which results are given for COc1cc2c(cc1OC)[C@@H](Cc1ccc(Oc3cc(C[C@@H]4c5cc(OC)c(OC)cc5CCN4C)ccc3OC)cc1)N(C)CC2?
**A.** IC50 (D(2) dopamine receptor): > 100 µM; IC50 (D(1A) dopamine receptor): > 100 µM

**Q.** For COc1cc2c3cc1Oc1c(O)c(OC)cc4c1[C@@H](C(=O)c1ccc(O)c(c1)-c1cc(ccc1OC)C[C@H]3N(C)CC2)N(C)CC4, which IC50 (D(2) dopamine receptor) is on record?
**A.** 16.2 µM

**Q.** What about the Ratio IC50 (Rattus norvegicus) of the same molecule?
**A.** 5.6

**Q.** What about the IC50 (D(1A) dopamine receptor) of the same molecule?
**A.** 90.2 µM

**Q.** With COc1ccc2cc1Oc1ccc(cc1)C[C@H]1c3c(cc(OC)c(OC)c3Oc3cc4c(cc3OC)CCN(C)[C@@H]4C2)CCN1C as the molecule, how does the IC50 (D(2) dopamine receptor) read?
**A.** 28.4 µM

**Q.** What about the Ratio IC50 (Rattus norvegicus) of the same molecule?
**A.** 1.4

**Q.** What about the IC50 (D(1A) dopamine receptor) of the same molecule?
**A.** 39.1 µM

**Q.** Which IC50 (D(2) dopamine receptor) does the source give for COc1cc2c(cc1OC)[C@@H](Cc1ccc(OC)c(Oc3ccc(C[C@H]4NCCc5cc(OC)c(OC)cc54)cc3)c1)N(C)CC2 here?
**A.** > 100 µM

**Q.** What about the IC50 (D(1A) dopamine receptor) of the same molecule?
**A.** > 100 µM

**Q.** How did the IC50 (D(2) dopamine receptor) turn out when COc1ccc2cc1Oc1ccc(cc1)C[C@H]1c3cc(c(OC)cc3CCN1C)Oc1c(OC)c(OC)cc3c1[C@@H](C2)N(C)CC3 was run?
**A.** 0.67 µM

**Q.** What about the Ratio IC50 (Rattus norvegicus) of the same molecule?
**A.** 49.6

**Q.** What about the IC50 (D(1A) dopamine receptor) of the same molecule?
**A.** 33.3 µM

**Q.** How did the IC50 (D(2) dopamine receptor) turn out when COc1ccc(C[C@H]2c3c(cc(OC)c4c3Oc3cc5c(cc3O4)CCN(C)C5=O)CCN2C)cc1-c1cc(C=O)ccc1O was run?
**A.** 81.6 µM

**Q.** What about the Ratio IC50 (Rattus norvegicus) of the same molecule?
**A.** > 1.2

**Q.** What about the IC50 (D(1A) dopamine receptor) of the same molecule?
**A.** > 100 µM

**Q.** What does the source list for COc1cc2c(cc1O)[C@@H](Cc1ccc(O)c(Oc3ccc(C[C@H]4c5cc(O)c(OC)cc5CCN4C)cc3)c1)N(C)CC2?
**A.** IC50 (D(2) dopamine receptor): 0.3 µM; Ratio IC50 (Rattus norvegicus): 3.5; IC50 (D(1A) dopamine receptor): 1.04 µM

**Q.** Which IC50 (D(2) dopamine receptor) does the source give for COc1cc2c3cc1Oc1c(O)c(OC)cc4c1[C@H](Cc1ccc(OC)c(c1)-c1cc(ccc1O)C[C@H]3N(C)CC2)N(C)CC4 here?
**A.** 3.18 µM

**Q.** What about the Ratio IC50 (Rattus norvegicus) of the same molecule?
**A.** 31.4

**Q.** And the IC50 (D(1A) dopamine receptor)?
**A.** > 100 µM

**Q.** With COc1cc2c3cc1Oc1c(O)c(OC)cc4c1[C@H](Cc1ccc(OC)c(c1)-c1cc(ccc1O)C(=O)[C@H]3N(C)CC2)N(C)CC4 as the molecule, how does the IC50 (D(2) dopamine receptor) read?
**A.** 2.76 µM

**Q.** What about the Ratio IC50 (Rattus norvegicus) of the same molecule?
**A.** 4

**Q.** What about the IC50 (D(1A) dopamine receptor) of the same molecule?
**A.** 11.1 µM

**Q.** With COc1cc2c(cc1O)[C@@H](Cc1ccc(OC)c(Oc3ccc(C[C@H]4c5cc(O)c(OC)cc5CCN4C)cc3)c1)N(C)CC2 as the molecule, how does the IC50 (D(2) dopamine receptor) read?
**A.** 0.027 µM

**Q.** What about the Ratio IC50 (Rattus norvegicus) of the same molecule?
**A.** 207

**Q.** And the IC50 (D(1A) dopamine receptor)?
**A.** 5.6 µM

**Q.** How did the IC50 (D(2) dopamine receptor) turn out when COc1cc2c(cc1OC)[C@@H](Cc1ccc(Oc3cc(C[C@H]4c5cc(OC)c(OC)cc5CCN4C)ccc3OC)cc1)N(C)CC2 was run?
**A.** 1.45 µM

**Q.** What about the Ratio IC50 (Rattus norvegicus) of the same molecule?
**A.** 3.9

**Q.** What about the IC50 (D(1A) dopamine receptor) of the same molecule?
**A.** 5.64 µM

**Q.** Which results are given for COc1ccc2cc1Oc1ccc(cc1)C[C@@H]1c3c(cc(OC)c(O)c3Oc3cc4c(cc3OC)CCN(C)[C@H]4C2)CCN1C (racemic)?
**A.** IC50 (D(2) dopamine receptor): 66.4 µM; Ratio IC50 (Rattus norvegicus): 0.2; IC50 (D(1A) dopamine receptor): 15.4 µM

**Q.** How did the IC50 (D(2) dopamine receptor) turn out when COc1ccc(C=O)cc1Oc1ccc(C[C@H]2c3c(cc(OC)c(OC)c3Oc3cc4c(cc3OC)CCN(C)C4=O)CCN2C)cc1 was run?
**A.** > 30 µM

**Q.** And the IC50 (D(1A) dopamine receptor)?
**A.** > 30 µM

**Q.** How did the IC50 (D(2) dopamine receptor) turn out when COc1cc2c(cc1Oc1c(O)c(OC)cc3c1[C@H](Cc1ccc(OC)c(-c4cc(C=O)ccc4O)c1)N(C)CC3)C(=O)N(C)CC2 was run?
**A.** 10 µM

**Q.** And the Ratio IC50 (Rattus norvegicus)?
**A.** > 3

**Q.** And the IC50 (D(1A) dopamine receptor)?
**A.** > 30 µM
